ChEMBL document CHEMBL2384910, “Lead optimization of 5-amino-6-(2,2-dimethyl-5-oxo-4-phenylpiperazin-1-yl)-4-hydroxyhexanamides to reduce a cardiac safety issue: discovery of DS-8108b, an orally active renin inhibitor” (Bioorg Med Chem, 2013)
Activity calls are given as the source filed them. The calls are words filed in the database; no cut-off is given here.

Experiments:
[1] = target: CYP3A4 (Homo sapiens, UniProt P08684); test: Inhibition of CYP3A4 in human liver microsomes assessed as residual activity at 100 uM by LC/MS analysis; assay type: ADME, Microsome; conditions: read-out: Activity
[2] = species on record: Oryctolagus cuniculus; test: Cardiotoxicity in New Zealand White rabbit heart assessed as change in QTc interval at 100 uM after 20 mins relative to baseline; assay type: toxicity; conditions: ex_vivo
How it was run: (§1)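 Isolated Langendorff-perfused hearts from female NZW rabbits anesthetized with thiopental 30 mg/kg iv; heart excised into chilled Krebs-Henseleit solution. After parameters stabilized, compound perfused at 10, 30 and 100 µM for 20 min; ECG changes expressed as % change from baseline.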

[3] = system: Cynomolgus monkey; test: Inhibition of renin in furosemide pretreated cynomolgus monkey assessed as reduction in mean arterial blood pressure at 1 to 10 mg/kg, po up to 24 hrs; assay type: functional, organism-based; conditions: Macaca fascicularis
How it was run: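 Conscious freely moving telemetered cynomolgus monkeys (n = 6), furosemide 5 mg/kg/day im for 3 days before dosing; fasted from morning, fed ≥8 h post-dose. Oral 1, 3, 10 mg/kg or 1% methylcellulose, crossover design; arterial pressure recorded from −3 to 24 h; hourly mean MAP; mean ± SEM.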

[4] = target: T1, Renin (Macaca fascicularis, UniProt Q6DLS0); test: Inhibition of renin in cynomolgus monkey plasma after 1 hr by RIA
T1 sequence (Q6DLS0 whole entry): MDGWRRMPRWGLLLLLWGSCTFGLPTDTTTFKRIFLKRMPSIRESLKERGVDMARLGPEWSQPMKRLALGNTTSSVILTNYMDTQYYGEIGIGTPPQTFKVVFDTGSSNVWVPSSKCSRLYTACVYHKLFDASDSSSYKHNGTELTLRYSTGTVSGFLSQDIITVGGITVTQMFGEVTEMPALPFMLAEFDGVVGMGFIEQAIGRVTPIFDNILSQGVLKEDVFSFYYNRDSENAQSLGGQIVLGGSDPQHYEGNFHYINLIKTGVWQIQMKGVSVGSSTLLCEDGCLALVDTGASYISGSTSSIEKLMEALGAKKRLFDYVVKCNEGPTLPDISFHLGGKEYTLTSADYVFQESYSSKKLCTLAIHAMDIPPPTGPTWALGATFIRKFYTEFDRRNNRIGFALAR
How it was run: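 Pooled mixed-gender EDTA cynomolgus monkey plasma with pH adjusting solution and Inhibitor A, compound in 1% DMSO final, incubated 1 h at 37 °C. Angiotensin I by competitive RIA; uninhibited and 4 °C controls define % inhibition; IC50 from four-parameter fit; ratio is compound IC50 over aliskiren IC50 in same plasma batch; ≥2 replicates.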

[5] = system: Heart; test: Cardiotoxicity in New Zealand White rabbit heart assessed as change in heart rate at 100 uM after 20 mins relative to baseline; assay type: toxicity, tissue-based, Oryctolagus cuniculus; how it was run: as §1
[6] = system: Oryctolagus cuniculus; test: Cardiotoxicity in anesthetized New Zealand White rabbit assessed as change in QTc interval at 1 mg/kg/min, iv after 10 mins relative to baseline; assay type: toxicity, organism-based; parameters: route intravenous; conditions: in vivo
How it was run: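 Female NZW rabbits anesthetized with ketamine 35 mg/kg ip plus xylazine 5 mg/kg ip, tracheotomized, ventilated with room air. ECG and systemic pressure monitored; HR, PR, QRS, QT, QTc quantified. After stabilization, continuous iv infusion 1 mg/kg/min for 1 h; values at 10 min as % change from baseline.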

[7] = target: Voltage-gated inwardly rectifying potassium channel KCNH2 (Homo sapiens, UniProt Q12809); test: Inhibition of human ERG channel expressed in CHOK1 cells at 100 uM after 5 mins by patch clamp technique; assay type: cell-based; conditions: cho-k1, 5 min
How it was run: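 CHO-K1 cells stably expressing hERG; automated patch clamp. Holding −80 mV, step to +50 mV for 2 s, then −40 mV for 2 s; tail peak current measured. Compound incubated 5 min.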

[8] = system: Cynomolgus monkey; test: Inhibition of renin in po dosed furosemide pretreated cynomolgus monkey plasma after 1 to 24 hrs; assay type: functional, organism-based; conditions: Macaca fascicularis
How it was run: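 Cynomolgus monkeys pretreated with furosemide given single oral dose 1, 3 or 10 mg/kg or vehicle 1% methylcellulose. Venous blood into EDTA-2Na tubes at 1, 2, 4, 8, 24 h, chilled, centrifuged cold, plasma frozen; plasma renin activity by radioimmunoassay.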

CYP3A4, sequence (P08684 whole entry): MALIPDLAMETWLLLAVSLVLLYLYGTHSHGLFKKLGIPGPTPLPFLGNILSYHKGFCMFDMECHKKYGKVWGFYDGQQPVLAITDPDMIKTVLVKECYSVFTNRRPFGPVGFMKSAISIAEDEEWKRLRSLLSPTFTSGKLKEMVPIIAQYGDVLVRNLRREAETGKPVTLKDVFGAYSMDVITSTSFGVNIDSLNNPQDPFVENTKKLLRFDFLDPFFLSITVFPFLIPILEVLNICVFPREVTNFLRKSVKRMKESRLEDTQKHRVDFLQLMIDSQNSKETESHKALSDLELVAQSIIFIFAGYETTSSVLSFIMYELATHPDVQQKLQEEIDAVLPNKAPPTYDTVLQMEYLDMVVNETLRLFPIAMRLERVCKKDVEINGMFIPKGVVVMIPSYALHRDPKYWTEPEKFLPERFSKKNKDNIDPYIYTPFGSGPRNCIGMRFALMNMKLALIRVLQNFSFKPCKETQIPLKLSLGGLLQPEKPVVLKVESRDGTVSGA
Voltage-gated inwardly rectifying potassium channel KCNH2, sequence (Q12809 whole entry): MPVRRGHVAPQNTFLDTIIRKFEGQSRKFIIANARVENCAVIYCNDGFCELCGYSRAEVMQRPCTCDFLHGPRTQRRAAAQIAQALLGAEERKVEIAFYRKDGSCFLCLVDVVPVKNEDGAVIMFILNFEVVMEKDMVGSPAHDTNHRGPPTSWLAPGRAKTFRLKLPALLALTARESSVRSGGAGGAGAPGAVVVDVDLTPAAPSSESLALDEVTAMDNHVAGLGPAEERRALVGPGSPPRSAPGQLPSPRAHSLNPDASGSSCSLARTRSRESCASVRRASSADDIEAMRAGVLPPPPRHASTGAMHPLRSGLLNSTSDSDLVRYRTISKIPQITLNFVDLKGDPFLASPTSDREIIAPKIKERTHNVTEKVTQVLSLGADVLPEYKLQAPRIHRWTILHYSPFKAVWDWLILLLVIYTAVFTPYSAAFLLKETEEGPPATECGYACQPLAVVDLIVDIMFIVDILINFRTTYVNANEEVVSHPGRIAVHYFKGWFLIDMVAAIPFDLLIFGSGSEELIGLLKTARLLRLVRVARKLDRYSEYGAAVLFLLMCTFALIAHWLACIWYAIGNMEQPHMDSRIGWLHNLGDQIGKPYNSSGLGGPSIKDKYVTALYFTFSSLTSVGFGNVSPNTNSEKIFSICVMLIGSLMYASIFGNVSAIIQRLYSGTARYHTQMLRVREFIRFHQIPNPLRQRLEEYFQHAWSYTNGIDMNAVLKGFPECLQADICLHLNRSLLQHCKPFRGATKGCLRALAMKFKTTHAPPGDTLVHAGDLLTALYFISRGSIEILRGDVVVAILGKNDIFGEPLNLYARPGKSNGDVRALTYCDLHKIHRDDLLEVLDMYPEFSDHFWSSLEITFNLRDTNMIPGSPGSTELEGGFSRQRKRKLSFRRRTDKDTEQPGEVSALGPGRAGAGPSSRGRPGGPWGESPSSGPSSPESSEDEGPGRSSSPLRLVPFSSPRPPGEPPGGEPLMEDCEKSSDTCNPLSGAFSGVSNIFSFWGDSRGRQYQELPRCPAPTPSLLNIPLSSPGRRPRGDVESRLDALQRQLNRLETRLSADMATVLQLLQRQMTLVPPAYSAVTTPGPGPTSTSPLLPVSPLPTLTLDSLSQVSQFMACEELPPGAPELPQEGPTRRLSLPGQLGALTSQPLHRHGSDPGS

CC[C@H](C[C@H](O)[C@@H](N)CN1CC(=O)N(c2ccccc2Cl)CC1(C)C)C(=O)N[C@H]1C2CC3CC1C[C@](O)(C3)C2.O=C(O)/C=C/C(=O)O
activity at 100 µM [1]: 77.9% | Activity [2]: -3.2% | inhibition [3]: Active | IC50 [4]: 6.3 nM | Activity [5]: -5.8% | Activity [6]: 2.7% | inhibition (INH) [7]: Not Active | inhibition [8]: Dose-dependent effect
